Test results reported in ChEMBL document CHEMBL1123833, “Novel inhibitors of rat lens aldose reductase: N-[[(substituted amino)phenyl]sulfonyl]glycines” (J Med Chem, 1987).

What was measured:
[1] = molecular target: Aldo-keto reductase family 1 member B1 (Rattus norvegicus) (UniProt P07943); test: Inhibition of rat aldose reductase activity at 100 uM.
How it was run: (§1)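 Crude rat lens enzyme: 50 lenses homogenized in distilled water and spun at 10000 rpm for 10 min at 0–5 °C. Supernatant diluted so the control rate was 0.010 ± 0.002 A/min. Reaction in 0.1 M phosphate pH 6.2 with 0.104 mM NADPH, started with 10 mM DL-glyceraldehyde. NADPH loss read at 340 nm for 3.0 min against a glyceraldehyde-free blank. Inhibitor tested at 100 μM; % inhibition vs substrate-only control, reported with SEM.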

[2] = molecular target: Aldo-keto reductase family 1 member B1 (Rattus norvegicus, UniProt P07943); test: Inhibition of rat aldose reductase enzyme.
How it was run: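 Rat lens supernatant (homogenized in water, spun at 0–5 °C, diluted to a control rate of 0.010 ± 0.002 A/min). Assayed in 0.1 M phosphate pH 6.2, 0.104 mM NADPH, 10 mM DL-glyceraldehyde, following A340 decrease for 3.0 min. Four inhibitor concentrations, three determinations each. IC50 from least-squares fit of the log dose-response curve.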

[3] = molecular target: Aldo-keto reductase family 1 member B1 (Rattus norvegicus) (UniProt P07943); test: Compound was tested for percent inhibition of aldose reductase inhibitory activity using rat lens assay at concentration of 100 uM; how it was run: as §1

Row | inhibition [1] | IC50 [2] | inhibition [3] | SMILES
1 | 79% | 7.12 µM |  | O=C(O)CNS(=O)(=O)c1cccc(NC(=O)c2ccccc2)c1
2 | 87% | 2.64 µM |  | O=C(O)CNS(=O)(=O)c1ccc(NC(=O)COc2ccccc2)cc1
3 | 86% | 11.5 µM |  | O=C(O)CNS(=O)(=O)c1ccc(NC(=O)CCc2ccccc2)cc1
4 | 79% | 3.5 µM |  | O=C(O)CNS(=O)(=O)c1ccc(NC(=O)COCc2ccccc2)cc1
5 |  | 2.17 µM | 100% | O=C(O)CNS(=O)(=O)c1ccc(NC(=O)Cc2ccccc2)cc1
6 | 88% | 4.22 µM |  | CC(=O)Nc1ccc(S(=O)(=O)NCC(=O)O)cc1
7 | 71% | 7.04 µM |  | O=C(O)CNS(=O)(=O)c1ccc(NCc2ccccc2)cc1
8 | 74% | 38 µM |  | Nc1ccccc1S(=O)(=O)NCC(=O)O
9 | 72% | 0.69 µM |  | O=C(O)CNS(=O)(=O)c1ccc(NC(=O)/C=C/c2ccccc2)cc1
10 | 65% | 8.42 µM |  | O=C(O)CNS(=O)(=O)c1ccc(N/C(S)=N/c2ccccc2)cc1
11 | 81% | 0.41 µM |  | O=C(O)CNS(=O)(=O)c1ccc(NC(=O)c2ccccc2)cc1
12 | 82% | 6.03 µM |  | O=C(O)CNS(=O)(=O)c1ccc(NC(=O)OCc2ccccc2)cc1
13 | 80% | 10.9 µM |  | CN(C)c1ccc(S(=O)(=O)NCC(=O)O)cc1
14 | 73% | 29 µM |  | Nc1cccc(S(=O)(=O)NCC(=O)O)c1
15 | 76% | 16 µM |  | Nc1ccc(S(=O)(=O)NCC(=O)O)cc1
16 | 52% | 78 µM |  | O=C(O)CNS(=O)(=O)c1ccccc1NC(=O)c1ccccc1
17 | 83% | 2.75 µM |  | O=C(O)CNS(=O)(=O)c1ccc(NC(=O)Nc2ccccc2)cc1
